Reference: ChEMBL document CHEMBL4725436, “Gibberellin JRA-003: A Selective Inhibitor of Nuclear Translocation of IKKα” (ACS Med Chem Lett, 2020)
Activity calls are given as the source filed them. The calls are words filed in the database; no cut-off is given here.

Legend:
[1] = target: T1, Inhibitor of nuclear factor kappa-B kinase subunit alpha (Homo sapiens) (UniProt O15111); test: Binding affinity to IKKalpha in human HeLa cells at 10 uM preincubated with IL-1 beta for 3 hrs followed by incubation with compound for 2 hrs by pull down based western blotting analysis; assay type: cell-based
T1 sequence (whole entry): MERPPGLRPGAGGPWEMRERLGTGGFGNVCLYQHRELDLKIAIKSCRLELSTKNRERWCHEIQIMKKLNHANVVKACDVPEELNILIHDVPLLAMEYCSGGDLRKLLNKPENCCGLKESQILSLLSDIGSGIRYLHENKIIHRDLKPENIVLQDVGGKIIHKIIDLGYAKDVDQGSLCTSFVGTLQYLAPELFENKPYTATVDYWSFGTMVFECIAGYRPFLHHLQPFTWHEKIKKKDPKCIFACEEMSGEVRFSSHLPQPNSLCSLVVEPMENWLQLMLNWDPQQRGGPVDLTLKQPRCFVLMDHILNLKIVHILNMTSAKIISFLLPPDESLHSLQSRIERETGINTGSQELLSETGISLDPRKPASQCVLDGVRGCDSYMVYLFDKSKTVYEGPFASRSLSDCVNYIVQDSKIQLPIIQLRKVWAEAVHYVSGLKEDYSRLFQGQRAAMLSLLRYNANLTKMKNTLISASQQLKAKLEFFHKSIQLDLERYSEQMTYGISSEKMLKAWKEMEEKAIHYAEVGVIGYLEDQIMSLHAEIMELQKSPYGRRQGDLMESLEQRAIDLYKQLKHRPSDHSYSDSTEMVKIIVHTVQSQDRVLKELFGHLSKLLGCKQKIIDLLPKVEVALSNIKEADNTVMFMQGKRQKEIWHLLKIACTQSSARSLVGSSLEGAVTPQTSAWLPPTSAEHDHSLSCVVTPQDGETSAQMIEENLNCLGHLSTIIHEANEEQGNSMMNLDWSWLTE
In short: (§1)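 Alkyne-tagged probe pull-down in IL-1β-stimulated HeLa cells. Protein captured by the probe was analysed by Western blotting.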

[2] = target: T1, Inhibitor of nuclear factor kappa-B kinase subunit alpha (Homo sapiens); test: Irreversible covalent binding affinity to IKKalpha in human HeLa cells at 10 uM preincubated with IL-1 beta for 3 hrs followed by incubation with compound for 2 hrs measured following rigorous washing by pull down based western blotting analysis; assay type: cell-based; in short: as §1
[3] = target: T2, Inhibitor of nuclear factor kappa-B kinase subunit beta (Homo sapiens) (UniProt O14920); test: Inhibition of JRA-031 binding to IKKbeta in TNF-alpha-stimulated human HEK293T cells at 1 uM pretreated with compound for 1 hr followed by labeling with JRA-031 for 1 hr followed by stimulation with TNF-alpha for 1 hr by pull down based mass spectrometry; assay type: cell-based; settings: HEK-293T
T2 sequence (whole entry): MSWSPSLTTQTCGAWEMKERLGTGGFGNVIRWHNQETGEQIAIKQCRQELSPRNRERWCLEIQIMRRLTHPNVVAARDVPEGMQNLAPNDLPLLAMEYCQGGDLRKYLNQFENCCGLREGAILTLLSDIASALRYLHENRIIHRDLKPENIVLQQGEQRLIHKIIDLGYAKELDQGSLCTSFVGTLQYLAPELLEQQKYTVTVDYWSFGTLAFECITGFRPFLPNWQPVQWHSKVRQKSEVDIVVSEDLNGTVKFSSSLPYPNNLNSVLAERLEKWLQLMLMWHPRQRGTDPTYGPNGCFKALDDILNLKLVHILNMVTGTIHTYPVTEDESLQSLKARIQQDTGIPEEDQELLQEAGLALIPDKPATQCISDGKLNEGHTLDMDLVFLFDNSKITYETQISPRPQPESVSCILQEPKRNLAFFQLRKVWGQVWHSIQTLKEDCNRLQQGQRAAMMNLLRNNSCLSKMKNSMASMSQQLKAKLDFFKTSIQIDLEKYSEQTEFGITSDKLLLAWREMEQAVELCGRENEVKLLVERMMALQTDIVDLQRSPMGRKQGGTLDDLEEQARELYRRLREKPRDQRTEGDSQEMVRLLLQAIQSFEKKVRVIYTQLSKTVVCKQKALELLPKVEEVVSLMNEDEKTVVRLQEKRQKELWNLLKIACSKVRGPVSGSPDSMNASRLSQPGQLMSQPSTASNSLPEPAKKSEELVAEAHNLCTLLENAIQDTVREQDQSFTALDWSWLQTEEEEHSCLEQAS

Hs-578T = test: Cytotoxicity against human Hs-578T cells assessed as reduction in cell viability measured after 24 hrs by CellTiter-Glo luminescent assay; assay type: functional, cell-based
In short: (§2)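 High-throughput viability screen of test agents across a panel of 22 cancerous and noncancerous human cell lines. Viability was read by CellTiter-Glo luminescence.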

SUD4 = test: Cytotoxicity against human SU-DHL-4 cells assessed as reduction in cell viability measured after 24 hrs by CellTiter-Glo luminescent assay; assay type: functional, cell-based; settings: SU-DHL-4, 24 h; in short: as §2
[4] = Cytotoxicity against human Hs578Bst cells assessed as reduction in cell viability measured after 24 hrs by CellTiter-Glo luminescent assay; assay type: cell-based; in short: as §2
[5] = Cytotoxicity against human Hs895T cells assessed as reduction in cell viability measured after 24 hrs by CellTiter-Glo luminescent assay; assay type: functional, cell-based; in short: as §2
NCI-H446 = test: Cytotoxicity against human NCI-H446 cells assessed as reduction in cell viability measured after 24 hrs by CellTiter-Glo luminescent assay; assay type: functional, cell-based; settings: NCI-H446, 24 h; in short: as §2
HEK-293T = test: Cytotoxicity against human HEK293T cells assessed as reduction in cell viability measured after 24 hrs by CellTiter-Glo luminescent assay; assay type: cell-based; in short: as §2
RCK8 = test: Cytotoxicity against human RC-K8 cells assessed as reduction in cell viability measured after 24 hrs by CellTiter-Glo luminescent assay; assay type: functional, cell-based; settings: RCK8, 24 h; in short: as §2
[6] = Cytotoxicity against human Hs895SK cells assessed as reduction in cell viability measured after 24 hrs by CellTiter-Glo luminescent assay; assay type: cell-based; settings: Hs 895.Sk; in short: as §2
CA46 = test: Cytotoxicity against human CA46 cells assessed as reduction in cell viability measured after 24 hrs by CellTiter-Glo luminescent assay; assay type: functional, cell-based; settings: CA46, 24 h; in short: as §2
[7] = Inhibition of IKKalpha/IKKbeta in human HEK293T cells transfected with firefly luciferase gene assessed as inhibition of TNF-alpha-stimulated NF-kappaB signalling preincubated for 1 hr followed by TNF alpha stimulation measured after 3 hrs by luciferase reporter gene assay; assay type: cell-based; settings: HEK-293T
In short: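 Commercial NF-κB-driven luciferase reporter assay in HEK 293T cells stimulated with TNFα. EC50 was derived from the luminescence readout.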

PSN1 = test: Cytotoxicity against human PSN1 cells assessed as reduction in cell viability measured after 24 hrs by CellTiter-Glo luminescent assay; assay type: functional, cell-based; settings: PSN1, 24 h; in short: as §2
[8] = target: T1, Inhibitor of nuclear factor kappa-B kinase subunit alpha (Homo sapiens); test: Inhibition of JRA-031 binding to IKKalpha in TNF-alpha-stimulated human HEK293T cells at 1 uM pretreated with compound for 1 hr followed by labeling with JRA-031 for 1 hr followed by stimulation with TNF-alpha for 1 hr by pull down based mass spectrometry; assay type: cell-based; settings: HEK-293T
[9] = Cytotoxicity against human Hs888Lu cells assessed as reduction in cell viability measured after 24 hrs by CellTiter-Glo luminescent assay; assay type: cell-based; in short: as §2
HCC1599 = test: Cytotoxicity against human HCC1599 cells assessed as reduction in cell viability measured after 24 hrs by CellTiter-Glo luminescent assay; assay type: functional, cell-based; settings: HCC1599, 24 h; in short: as §2
[10] = target: T1, Inhibitor of nuclear factor kappa-B kinase subunit alpha (Homo sapiens); test: Binding affinity to IKKalpha in human HeLa cells at 50 uM preincubated with IL-1 beta for 3 hrs followed by incubation with compound for 2 hrs by pull down based western blotting analysis; assay type: cell-based; in short: as §1
[11] = target: T3, Nuclear factor NF-kappa-B p105 subunit (Homo sapiens, UniProt P19838); test: Binding affinity to NF-kappaB p50 (unknown origin) by SPR analysis
T3 sequence (P19838 whole entry): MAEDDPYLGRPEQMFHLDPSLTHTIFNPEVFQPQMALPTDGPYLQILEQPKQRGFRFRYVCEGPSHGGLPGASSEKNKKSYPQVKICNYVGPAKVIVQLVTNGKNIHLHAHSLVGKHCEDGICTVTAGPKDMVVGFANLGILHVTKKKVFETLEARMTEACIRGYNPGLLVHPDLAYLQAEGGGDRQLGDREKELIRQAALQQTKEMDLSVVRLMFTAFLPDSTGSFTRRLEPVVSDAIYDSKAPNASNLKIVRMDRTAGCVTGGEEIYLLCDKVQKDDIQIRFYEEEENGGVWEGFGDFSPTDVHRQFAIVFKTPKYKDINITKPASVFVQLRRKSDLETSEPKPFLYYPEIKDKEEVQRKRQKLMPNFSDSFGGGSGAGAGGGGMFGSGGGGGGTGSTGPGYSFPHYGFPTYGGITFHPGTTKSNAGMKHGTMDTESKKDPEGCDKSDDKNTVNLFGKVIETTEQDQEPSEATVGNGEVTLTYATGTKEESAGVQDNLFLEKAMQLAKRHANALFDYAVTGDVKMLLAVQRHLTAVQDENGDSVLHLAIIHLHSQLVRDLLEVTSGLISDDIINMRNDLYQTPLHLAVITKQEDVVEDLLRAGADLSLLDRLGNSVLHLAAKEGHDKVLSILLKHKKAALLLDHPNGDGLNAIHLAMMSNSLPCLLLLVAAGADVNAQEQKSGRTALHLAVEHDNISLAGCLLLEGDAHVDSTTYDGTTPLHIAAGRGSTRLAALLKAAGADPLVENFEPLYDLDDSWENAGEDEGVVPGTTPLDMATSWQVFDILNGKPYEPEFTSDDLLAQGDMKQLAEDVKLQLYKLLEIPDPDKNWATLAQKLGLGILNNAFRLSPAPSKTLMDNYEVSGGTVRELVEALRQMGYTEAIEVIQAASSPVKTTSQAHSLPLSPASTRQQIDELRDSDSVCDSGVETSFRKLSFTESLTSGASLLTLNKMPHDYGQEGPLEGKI

Transcription factor p65 = Transcription factor p65 (Homo sapiens, UniProt Q04206); test: Binding affinity to NF-kappaB RelA (unknown origin) by SPR analysis
Chain of Transcription factor p65 (Q04206 whole entry): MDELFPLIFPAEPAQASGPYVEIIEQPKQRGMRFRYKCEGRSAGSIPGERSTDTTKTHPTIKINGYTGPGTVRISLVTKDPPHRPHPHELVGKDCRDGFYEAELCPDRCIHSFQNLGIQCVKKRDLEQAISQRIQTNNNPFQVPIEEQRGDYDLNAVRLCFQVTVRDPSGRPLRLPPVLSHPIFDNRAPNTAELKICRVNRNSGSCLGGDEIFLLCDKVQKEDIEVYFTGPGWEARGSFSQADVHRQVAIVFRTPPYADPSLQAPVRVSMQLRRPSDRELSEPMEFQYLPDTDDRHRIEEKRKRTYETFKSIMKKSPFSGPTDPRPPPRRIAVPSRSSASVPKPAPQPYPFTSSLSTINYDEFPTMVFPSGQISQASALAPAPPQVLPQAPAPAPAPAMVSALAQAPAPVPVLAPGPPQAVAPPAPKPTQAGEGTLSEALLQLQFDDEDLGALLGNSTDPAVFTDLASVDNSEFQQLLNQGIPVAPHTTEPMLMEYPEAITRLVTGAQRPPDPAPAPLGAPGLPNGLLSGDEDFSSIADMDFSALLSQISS

SMILES	inhibition [1]	inhibition [2]	inhibition [3]	IC50 (Hs-578T)	IC50 (SUD4)	IC50 [4]	IC50 [5]	IC50 (NCI-H446)	IC50 (HEK-293T)	IC50 (RCK8)	IC50 [6]	IC50 (CA46)	EC50 [7]	IC50 (PSN1)	inhibition [8]	IC50 [9]	IC50 (HCC1599)	inhibition [10]	Kd [11]	Kd (Transcription factor p65)
C#CCCNC(=O)[C@H]1[C@@H]2[C@@]3(C)C(=O)C=C[C@@]2(OC3=O)[C@@H]2CC[C@]3(O)C[C@@]21CC3=C	Active	Active																		
C=C1C[C@]23C[C@@]1(O)CC[C@H]2[C@@]12C=C[C@H](O)[C@@](C)(C(=O)O1)[C@H]2[C@@H]3C(=O)OC			inactive	> 10 µM	> 10 µM	> 10 µM	> 10 µM	> 10 µM	> 10 µM	> 10 µM	> 10 µM	> 10 µM	> 100 µM	> 10 µM	inactive	> 10 µM	> 10 µM			
C#CCCNC(=O)[C@H]1[C@H]2[C@@]3(C=C[C@H](O)[C@@]2(C)C(=O)O3)[C@@H]2CC[C@]3(O)C[C@@]21CC3=C																		inactive		
C=C1C[C@]23C[C@@]1(O)CC[C@@H]2c1cccc(C)c1[C@@H]3C(=O)O				> 10 µM	> 10 µM	> 10 µM	> 10 µM	> 10 µM	> 10 µM	> 10 µM	> 10 µM	> 10 µM	> 100 µM	> 10 µM		> 10 µM	> 10 µM		0.076 µM	6.34 µM
